Results published in ChEMBL document CHEMBL2169747, “Synthesis and biological properties of highly sequence-specific-alkylating N-methylpyrrole-N-methylimidazole polyamide conjugates” (J Med Chem, 2012).
Blank lines part the entries; values can stand above or below the molecule they belong to. Active and inactive are the calls of the source. The rule behind the calls is not given here.

Assays:
DU-145 [1] = experiment: Antitumor activity against human DU145 cells xenografted in BALB/c-nu/nu mouse assessed as effect on tumor growth at 1.6 mg/kg, iv administered as liposomal conjugate for 14 days; assay type: functional, organism-based; parameters: dose 1.6 mg/kg
How it was run: (§1)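 Male BALB/c-nu/nu mice (5 weeks, 15−22 g) with subcutaneous right-subaxillary A549 or DU145 xenografts (3 × 10^6 cells/mouse), grouped by tumor size. Liposomes were made from a lipid film hydrated in water and bath-sonicated 2 h, giving 330 μg/mL conjugate in 17 mM lipid. A single 125 μL intravenous dose (41 μg/mouse) was given on day 0. Tumor size and weight were read every other day for 14 days. n = 5 or 6.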

A549 [2] = experiment: Antitumor activity against human A549 cells xenografted in BALB/c-nu/nu mouse assessed as effect on tumor growth at 1.6 mg/kg, iv administered as liposomal conjugate for 14 days; assay type: functional, organism-based; parameters: dose 1.6 mg/kg; how it was run: as §1
A549 [3] = experiment: Cytotoxicity against human A549 cells assessed as cell growth inhibition after 48 hrs by microplate reader analysis; assay type: functional, cell-based; details: A549, 48 h
How it was run: (§2)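 Medium was RPMI-1640 for EBC-1, A549 and DU145, and DMEM for PC-3, SK-N-SH and K562. Both media had 10% heat-inactivated FBS plus penicillin/streptomycin; cells were kept at 37 °C, 5% CO2. Cells were seeded at 5000/well and given compound from DMSO stock (final 0.1% DMSO) for 48 h. Viability was read by WST-8 colorimetry, absorbance at 450 and 600 nm, and IC50 determined.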

PC-3 = experiment: Cytotoxicity against human PC3 cells assessed as cell growth inhibition after 48 hrs by microplate reader analysis; assay type: functional, cell-based; details: PC-3, 48 h; how it was run: as §2
[4] = Cytotoxicity against human EBC1 cells assessed as cell growth inhibition after 48 hrs by microplate reader analysis; assay type: functional, cell-based; details: EBC-1, 48 h; how it was run: as §2
SK-N-SH = experiment: Cytotoxicity against human SK-N-SH cells assessed as cell growth inhibition after 48 hrs by microplate reader analysis; assay type: functional, cell-based; how it was run: as §2
K562 = experiment: Cytotoxicity against human K562 cells assessed as cell growth inhibition after 48 hrs by microplate reader analysis; assay type: functional, cell-based; details: K562, 48 h; how it was run: as §2
DU-145 [5] = experiment: Cytotoxicity against human DU145 cells assessed as cell growth inhibition after 48 hrs by microplate reader analysis; assay type: functional, cell-based; details: DU-145, 48 h; how it was run: as §2
A549 [6] = experiment: Downregulation of RABGAP1L gene expression in human A549 cells at 26 nM after 12 hrs by microarray analysis relative to control; assay type: functional
How it was run: (§3)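 A549 cells (RPMI-1640, 10% heat-inactivated FBS, penicillin/streptomycin, 37 °C, 5% CO2) seeded at 4 × 10^5 per 60 mm dish. Exposed 12 h to conjugate at 21, 26, 34 or 100 nM in medium with 0.1% DMSO, against 0.1% DMSO control. Whole-genome (~25 000 genes) expression profiled by microarray.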

A549 [7] = experiment: Downregulation of PTPRK gene expression in human A549 cells at 26 nM after 12 hrs by microarray analysis relative to control; assay type: functional; how it was run: as §3
A549 [8] = experiment: Downregulation of TNIK gene expression in human A549 cells at 26 nM after 12 hrs by microarray analysis relative to control; assay type: functional; how it was run: as §3
A549 [9] = experiment: Downregulation of ADH1A gene expression in human A549 cells at 26 nM after 12 hrs by microarray analysis relative to control; assay type: functional
How it was run: (§4)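 A549 cells, 4 × 10^5 per 60 mm dish, were exposed to conjugate for 12 h in medium with 0.1% DMSO; vehicle control was 0.1% DMSO. Whole human genome (~25 000 genes) expression was profiled by microarray and expression compared with the control.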

A549 [10] = experiment: Downregulation of SEMA3E gene expression in human A549 cells at 26 nM after 12 hrs by microarray analysis relative to control; assay type: functional; how it was run: as §3
A549 [11] = experiment: Downregulation of Q9Y6Z5 gene expression in human A549 cells at 26 nM after 12 hrs by microarray analysis relative to control; assay type: functional; how it was run: as §3
A549 [12] = experiment: Upregulation of PPM1D gene expression in human A549 cells at 26 nM after 12 hrs by microarray analysis relative to control; assay type: functional
How it was run: (§5)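 4 ×10^5 A549 cells seeded per 60 mm dish and treated 12 h with conjugate (21, 26, 34 or 100 nM) in medium; control medium contained 0.1% DMSO, with conjugates added as 0.1% DMSO solutions. Whole human genome (~25 000 genes) expression profiled by microarray against the DMSO control. A549 culture: RPMI-1640 with 10% heat-inactivated FBS, penicillin/streptomycin, 37 °C, 5% CO2.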

A549 [13] = experiment: Upregulation of GDF15 gene expression in human A549 cells at 26 nM after 12 hrs by microarray analysis relative to control; assay type: functional; how it was run: as §5
A549 [14] = experiment: Antitumor activity against human A549 cells xenografted in BALB/c-nu/nu mouse assessed as effect on tumor growth at 0.50 mg/kg, ip for 14 days; assay type: functional, organism-based; parameters: dose 0.5 mg/kg
How it was run: (§6)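 Male BALB/c-nu/nu mice, 5 weeks old, 15−22 g. Cells were implanted subcutaneously in the right subaxillary region at 3 × 10^6 cells/mouse: 50 μL for A549, 100 μL for DU145, with HBSS and Matrigel used. Mice were grouped by tumor size. The naked conjugate was given intraperitoneally once on day 0 as 20 μL at 625 μg/mL in 100% DMSO (12.5 μg/mouse). Tumor size and weight were measured every other day for 14 days. n = 7 or 8.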

DU-145 [15] = experiment: Antitumor activity against human DU145 cells xenografted in BALB/c-nu/nu mouse assessed as effect on tumor growth at 0.50 mg/kg, ip for 14 days; assay type: functional, organism-based; parameters: dose 0.5 mg/kg; how it was run: as §6
DU-145 [16] = experiment: Antiangiogenic activity against human DU145 cells; assay type: functional, cell-based
A549 [17] = experiment: Antiangiogenic activity against human A549 cells; assay type: functional, cell-based
Nucleic Acid = experiment: Induction of calf thymus DNA cleavage at 10 to 25 nM after 12 h by PAGE analysis; assay type: nucleic-acid assay; details: in the assay text read “208-bp PCR fragment DNA” for “calf thymus DNA”
How it was run: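 5′-Texas Red-labeled 208 bp PCR fragments alkylated in 5.0 mM sodium phosphate (pH 7.0) with 10% DMF, room temperature, 12 h. Quenched with calf thymus DNA and heated 95 °C for 5 min under neutral conditions. Recovered DNA in formamide loading dye, heated 95 °C 20 min, then run on 6% denaturing polyacrylamide gel with 6.0 M urea at 1.5 kV, 40 °C.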

A549 [18] = experiment: Downregulation of DPYD gene expression in human A549 cells at 34 nM after 12 hrs by microarray analysis relative to control; assay type: functional; how it was run: as §4
A549 [19] = experiment: Downregulation of SUPT3H gene expression in human A549 cells at 34 nM after 12 hrs by microarray analysis relative to control; assay type: functional; how it was run: as §3
A549 [20] = experiment: Downregulation of NP_115632.1 gene expression in human A549 cells at 34 nM after 12 hrs by microarray analysis relative to control; assay type: functional; how it was run: as §4
A549 [21] = experiment: Downregulation of GTDC1 gene expression in human A549 cells at 34 nM after 12 hrs by microarray analysis relative to control; assay type: functional; how it was run: as §4
A549 [22] = experiment: Upregulation of MDM2 gene expression in human A549 cells at 34 nM after 12 hrs by microarray analysis relative to control; assay type: functional; how it was run: as §5
A549 [23] = experiment: Upregulation of GADD45A gene expression in human A549 cells at 34 nM after 12 hrs by microarray analysis relative to control; assay type: functional; how it was run: as §5

Activity (Nucleic Acid): Active
Structure (SMILES): CC(=O)Nc1cn(C)c(C(=O)Nc2cc(C(=O)Nc3cc(C(=O)NCCC(=O)Nc4cc(C(=O)NCCCC(=O)Nc5cc(C(=O)NCCC(=O)Nc6cn(C)c(C(=O)Nc7ccc8[nH]c(C(=O)N9CC(CCl)c%10c9cc(O)c9ccccc%109)cc8c7)n6)n(C)c5)n(C)c4)n(C)c3)n(C)c2)n1 (racemic)
Activity (DU-145 [1]): Active
Activity (A549 [2]): inactive
IC50 (A549 [3]): 25.7 nM
IC50 (PC-3): 12.6 nM
IC50 [4]: 60.3 nM
IC50 (SK-N-SH): 19.1 nM
IC50 (K562): 9.12 nM
IC50 (DU-145 [5]): 6.03 nM
fold change (FC) (A549 [6]): 0.155
fold change (FC) (A549 [7]): 0.257
fold change (FC) (A549 [8]): 0.312
fold change (FC) (A549 [9]): 0.317
fold change (FC) (A549 [10]): 0.353
fold change (FC) (A549 [11]): 0.356
fold change (FC) (A549 [12]): 5.7
fold change (FC) (A549 [13]): 5.5
Activity (A549 [14]): inactive
Activity (DU-145 [15]): inactive
Activity (DU-145 [16]): inactive
Activity (A549 [17]): inactive

Activity (Nucleic Acid): Active
Structure (SMILES): CC(=O)Nc1cn(C)c(C(=O)Nc2cn(C)c(C(=O)Nc3cc(C(=O)NCCC(=O)Nc4cc(C(=O)NCCCC(=O)Nc5cn(C)c(C(=O)NCCC(=O)Nc6cn(C)c(C(=O)Nc7ccc8[nH]c(C(=O)N9CC(CCl)c%10c9cc(O)c9ccccc%109)cc8c7)n6)n5)n(C)c4)n(C)c3)n2)n1 (racemic)
Activity (A549 [2]): inactive
IC50 (A549 [3]): 33.9 nM
IC50 (PC-3): 19.1 nM
IC50 [4]: 170 nM
IC50 (SK-N-SH): 40.7 nM
IC50 (K562): 11.5 nM
IC50 (DU-145 [5]): 6.31 nM
fold change (FC) (A549 [18]): 0.103
fold change (FC) (A549 [19]): 0.231
fold change (FC) (A549 [20]): 0.273
fold change (FC) (A549 [21]): 0.307
fold change (FC) (A549 [22]): 8.9
fold change (FC) (A549 [23]): 5.9
Activity (A549 [14]): inactive
Activity (DU-145 [15]): inactive
Activity (DU-145 [16]): inactive
Activity (A549 [17]): inactive
